Laboratory results as given in ChEMBL document CHEMBL1122917, “Vinblastin-23-oyl amino acid derivatives: chemistry, physicochemical data, toxicity, and antitumor activities against P388 and L1210 leukemias” (J Med Chem, 1985).

Key:
[1] = Acute iv toxicity against Swiss strain of 40 mice after 4 doses of injection; type: organism-based; details: mouse, in vivo
In short: (§1)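 Acute toxicity in Swiss, CD1 or NMRI mice. Drugs given iv as sulfate salts. LD50 taken at day 14 from several dose levels, with 40–[…] mice per drug and strain.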

Mus musculus [2] = assay: Number of survivors of DBA2 mice on 60th day after inoculation with L1210 leukemia cell line intraperitoneally at a dose of 2 mg/kg/day; 0/10; type: functional; details: route intraperitoneal
[3] = Acute iv toxicity against NMRI strain of 100 mice after 7 doses of injection; type: organism-based; details: mouse, in vivo; in short: as §1
Mus musculus [4] = assay: Number of survivors on 60th day at dose 4 mg/kg/day in 10 mice implanted with P388 leukemia cell line for 1st scheduled day; 0/10; type: functional
Mus musculus [5] = assay: Percent increase in life span at dose 9 mg/kg/day in 10 mice implanted with P388 leukemia cell line; type: functional
In short: (§2)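 Female DBA2 mice inoculated iv on day 0 with 10^4 P388 cells; single iv treatment on day 1 with drug as sulfate salt in physiological saline. Survival followed; %ILS from all deaths and survivors as (T/C × 100) − 100, maximal MST 30 days; survivors counted on days 30 and 60. Most experiments confirmed three times.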

Mus musculus [6] = assay: Percent increase in life span at dose 4 mg/kg/day in 10 mice implanted with P388 leukemia cell line for 1st scheduled day; type: functional
In short: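 Female DBA2 mice inoculated iv on day 0 with 10^5 P388 cells; iv dosing of sulfate salts in physiological saline on day 1 only or on days 1, 8 and 15. %ILS from all deaths and survivors as (T/C × 100) − 100, maximal MST 60 days; survivors scored on day 60.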

Mus musculus [7] = assay: Number of survivors of DBA2 mice on 60th day after inoculation with L1210 leukemia cell line intraperitoneally at a dose of 4 mg/kg/day; 0/10; type: functional; details: route intraperitoneal
Mus musculus [8] = assay: Percent increase in life span of DBA2 mice after inoculation with L1210 leukemia intravenously at a dose of 3 mg/kg per day; type: functional; details: route intravenous
In short: (§3)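 Female DBA2 mice inoculated iv on day 0 with 10^4 L1210 cells; drugs given iv as sulfate salts in physiological saline, mostly once on day 1. %ILS from all deaths and survivors as (T/C × 100) − 100; survivors scored on days 30 and 60.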

Mus musculus [9] = assay: Number of survivors on 60th day at dose 4 mg/kg/day in 10 mice implanted with P388 leukemia cell line; 0/10; type: functional
Mus musculus [10] = assay: Number of survivors of DBA2 mice on 30th day after inoculation with L1210 leukemia cell line intravenously at a dose of 8 mg/kg/day; 0/10; type: functional; details: route intravenous
[11] = Acute iv toxicity against CD1 strain of 40 mice after 4 doses of injection; type: organism-based; details: CD1, mouse, in vivo; in short: as §1
Mus musculus [12] = assay: Number of survivors of DBA2 mice on 30th day after inoculation with L1210 leukemia cell line intravenously at a dose of 6 mg/kg/day; 0/10; type: functional; details: route intravenous
Mus musculus [13] = assay: Number of survivors of DBA2 mice on 60th day after inoculation with L1210 leukemia cell line intravenously at a dose of 9 mg/kg/day; 0/10; type: functional; details: route intravenous
In short: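 Female DBA₂ mice received 10⁴ L1210 cells iv on day 0. Compounds were given iv as sulfate salts in physiological saline, as a single dose on day 1 (mg/kg per day). Groups were 10 mice. Survivors were counted on day 60. Cells were maintained by ip passage in DBA₂ mice.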

Mus musculus [14] = assay: Number of survivors of DBA2 mice on 60th day after inoculation with L1210 leukemia cell line intraperitoneally at a dose of 6 mg/kg/day; 0/10; type: functional; details: route intraperitoneal
Mus musculus [15] = assay: Number of survivors of DBA2 mice on 30th day after inoculation with L1210 leukemia cell line intravenously at a dose of 3 mg/kg/day; 0/10; type: functional; details: route intravenous
Mus musculus [16] = assay: Number of survivors on 60th day at dose 9 mg/kg/day in 10 mice implanted with P388 leukemia cell line; 0/10; type: functional; in short: as §2
Mus musculus [17] = assay: Percent increase in life span of DBA2 mice after inoculation with L1210 leukemia intravenously at a dose of 8 mg/kg per day; type: functional; details: route intravenous; in short: as §3
Mus musculus [18] = assay: Number of survivors on 30th day at dose 2 mg/kg/day in 10 mice implanted with P388 leukemia cell line; 0/10; type: functional
Mus musculus [19] = assay: Number of survivors of DBA2 mice on 30th day after inoculation with L1210 leukemia cell line intravenously at a dose of 3.5 mg/kg/day; 0/10; type: functional; details: route intravenous
Mus musculus [20] = assay: Number of survivors on 30th day at dose 1.5 mg/kg/day in 10 mice implanted with P388 leukemia cell line; 0/10; type: functional
Mus musculus [21] = assay: Number of survivors of DBA2 mice on 60th day after inoculation with L1210 leukemia cell line intraperitoneally at a dose of 2.7 mg/kg/day; 0/10; type: functional; details: route intraperitoneal
Mus musculus [22] = assay: Number of survivors of DBA2 mice on 60th day after inoculation with L1210 leukemia cell line intravenously at a dose of 1 mg/kg/day; 0/10; type: functional; details: route intravenous
Mus musculus [23] = assay: Percent increase in life span at dose 7 mg/kg/day in 9 mice implanted with P388 leukemia cell line for 1st schedule day; type: functional
Mus musculus [24] = assay: Percent increase in life span at dose 6 mg/kg/day in 10 mice implanted with P388 leukemia cell line for 1st schedule day; type: functional
Mus musculus [25] = assay: Number of survivors on 60th day at dose 10 mg/kg/day in 7 mice implanted with P388 leukemia cell line for 1,8.15 scheduled days; 0/10; type: functional
Mus musculus [26] = assay: Number of survivors of DBA2 mice on 60th day after inoculation with L1210 leukemia cell line intravenously at a dose of 10 mg/kg/day; 0/10; type: functional; details: route intravenous
Mus musculus [27] = assay: Number of survivors on 30th day at dose 9 mg/kg/day in 10 mice implanted with P388 leukemia cell line; 3/10; type: functional
Mus musculus [28] = assay: Number of survivors on 60th day at dose 6 mg/kg/day in 7 mice implanted with P388 leukemia cell line for 1,8.15 scheduled days from Exp-2; 0/10; type: functional
Mus musculus [29] = assay: Number of survivors on 60th day at dose 2 mg/kg/day in 7 mice implanted with P388 leukemia cell line for 1,8,15 scheduled days; 0/11; type: functional
Mus musculus [30] = assay: Percent increase in life span at dose 20 mg/kg/day in 10 mice implanted with P388 leukemia cell line; type: functional; in short: as §2
Mus musculus [31] = assay: Number of survivors on 30th day at dose 60 mg/kg/day in 10 mice implanted with P388 leukemia cell line for 1st scheduled day; 8/10; type: functional
Mus musculus [32] = assay: Number of survivors of DBA2 mice on 30th day after inoculation with L1210 leukemia cell line intravenously at a dose of 70 mg/kg/day; 0/10; type: functional; details: route intravenous
Mus musculus [33] = assay: Number of survivors of DBA2 mice on 30th day after inoculation with L1210 leukemia cell line intravenously at a dose of 60 mg/kg/day; 0/10; type: functional; details: route intravenous
Mus musculus [34] = assay: Number of survivors on 30th day at dose 58 mg/kg/day in 10 mice implanted with P388 leukemia cell line;2/10; type: functional
Mus musculus [35] = assay: Number of survivors on 30th day at dose 60 mg/kg/day in 10 mice implanted with P388 leukemia cell line; 8/10; type: functional

Row | Compound | LD50 [1] | Survivors (Mus musculus [2]) | LD50 [3] | Survivors (Mus musculus [4]) | ILS at 9 mg/kg/day (Mus musculus [5]) | ILS at 4 mg/kg/day (Mus musculus [6]) | ILS at 3 mg/kg/day (Mus musculus [8]) | Survivors (Mus musculus [9]) | Survivors (Mus musculus [10]) | LD50 [11] | Survivors (Mus musculus [12]) | Survivors (Mus musculus [13]) | Survivors (Mus musculus [14]) | Survivors (Mus musculus [15]) | Survivors (Mus musculus [16]) | ILS at 8 mg/kg/day (Mus musculus [17]) | Survivors (Mus musculus [18]) | also measured
1 | CC[C@]1(O)C[C@@H]2CN(CCc3c([nH]c4ccccc34)[C@@](C(=O)OC)(c3cc4c(cc3OC)N(C)[C@H]3[C@@](O)(C(=O)OC)[C@H](OC(C)=O)[C@]5(CC)C=CCN6CC[C@]43[C@@H]65)C2)C1 [VINBLASTINE] | 26 mg/kg | 0 | 27.4 mg/kg | 0 | 49.5% | 52% | 30.3% | 0 | 0 | 28 mg/kg | 0 | 0 | 0 | 0 | 0 | 57.6% | – | Survivors (Mus musculus [7]): 0
2 | CC[C@]1(O)C[C@H]2CN(CCc3c([nH]c4ccccc34)[C@@](C(=O)OC)(c3cc4c(cc3OC)N(C=O)[C@H]3[C@@](O)(C(=O)OC)[C@H](OC(C)=O)[C@]5(CC)C=CCN6CC[C@]43[C@@H]65)C2)C1 [VINCRISTINE] | – | – | – | – | – | – | 28.8% | – | – | – | – | – | – | 0 | – | – | 0 | Survivors (Mus musculus [19]): 0; Survivors (Mus musculus [20]): 0; Survivors (Mus musculus [21]): 0; Survivors (Mus musculus [22]): 0
3 | CCOC(=O)[C@@H](NC(=O)[C@@]1(O)[C@H](O)[C@]2(CC)C=CCN3CC[C@@]4(c5cc([C@@]6(C(=O)OC)C[C@H]7C[N@](CCc8c6[nH]c6ccccc86)C[C@](O)(CC)C7)c(OC)cc5N(C)[C@@]14C)[C@@H]32)[C@@H](C)CC | – | – | – | – | 34% | – | – | – | 0 | – | 0 | 0 | – | – | 0 | 49% | – | ILS at 7 mg/kg/day (Mus musculus [23]): 37%; ILS at 6 mg/kg/day (Mus musculus [24]): 74%; Survivors (Mus musculus [25]): 0; Survivors (Mus musculus [26]): 0; Survivors (Mus musculus [27]): 3; Survivors (Mus musculus [28]): 0
4 | CC[C@]1(O)C[C@@H]2CN(CCc3c([nH]c4ccccc34)[C@@](C(=O)OC)(c3cc4c(cc3OC)N(C)[C@H]3[C@@](O)(C(N)=O)[C@H](O)[C@]5(CC)C=CCN6CC[C@]43[C@@H]65)C2)C1 [VINDESINE] | – | 0 | – | 0 | – | 43% | – | 0 | – | – | – | – | 0 | – | – | – | 0 | Survivors (Mus musculus [29]): 0
5 | CCOC(=O)[C@H](Cc1c[nH]c2ccccc12)NC(=O)[C@@]1(O)[C@H](O)[C@]2(CC)C=CCN3CC[C@@]4(c5cc([C@@]6(C(=O)OC)C[C@H]7C[N@](CCc8c6[nH]c6ccccc86)C[C@](O)(CC)C7)c(OC)cc5N(C)[C@@]14C)[C@@H]32 | 94 mg/kg | – | 269 mg/kg | – | – | – | – | – | – | 110 mg/kg | – | – | – | – | – | – | – | ILS at 20 mg/kg/day (Mus musculus [30]): 43.9%; Survivors (Mus musculus [31]): 8; Survivors (Mus musculus [32]): 0; Survivors (Mus musculus [33]): 0; Survivors (Mus musculus [34]): 2; Survivors (Mus musculus [35]): 8
